This is an account of results in publication PMC4774891 (Pharmaceutical research, 2015).

For data set [1], the system named is Caco-2 cell monolayers.
Data set [2] is described as follows: In vitro drug release. The note with it: PBS 1% Volpo pH 6.8, 37°C. Type of data set: physicochemical. Summed up:
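Equal drug amounts (free drug, spray-dried formulation, or physical mixture) suspended in 500 ml PBS with 1% Volpo, pH 6.8. USP type II paddle, 50 rpm, 37±0.5°C, followed over 48 h.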

Data set [3] can be described thus: Oral pharmacokinetic study. Type of data set: in vivo, Sprague Dawley rats. The note with it: rat.
The test system of data set [4] is A431 epidermoid carcinoma subcutaneous xenograft. Nature of the data set: Anticancer study in A431 subcutaneous xenograft model. The data set is classed as in vivo, Nu/nu mice. The note with it: 50 mg/kg daily orally, 4 weeks; vehicle control 6663.01 ±1113.23.
Data set [5] has as its system A431 tumors. The data set can be described thus: IHC analysis of A431 tumors. The data set is classed as in vivo, Nu/nu mice. The note with it: untreated control 34.00±6.26.
Data set [6] concerns VEGF. Nature of the data set: VEGF estimation by ELISA in serum and tumor lysates. The data set is classed as in vivo, Nu/nu mice.
Data set [7] is described as follows: Chronic toxicity. The note with it: 4 weeks daily oral. The data set is classed as in vivo.
For data set [8] the following is noted: free drug; cited from earlier work.
A short description of data set [9]: Caco-2 permeability study. The note with it: human, Caco-2, pH 5.8. A general note: Caco-2 cells form a polarised layer with tight junctions and transporters.
The mark [10] stands for this setting: Sprague Dawley, plasma, po, 50 mg/kg.

Turning to lucifer yellow, the “average permeability (paracellular control)” value in [1] is under 0.15 ×10⁻⁶ cm/s.
Regarding `COc1cc2ncnc(Nc3ccc(F)c(Cl)c3)c2cc1OCCCN1CCOCC1` [Gef free drug, Gefitinib], the “drug released after 48 h” value in data set [2] is 16%. In addition, in data set [3] (50 mg/kg orally), the CL came to 1.9 ± 0.0408 mL/day/kg, the Vss came to 0.00045 ± 0.00022 L/kg and the “maximum plasma concentration (approximate molar)” value is given as “approximately 0.55 μM”. For the same compound, in [3] (setting [10]), the AUC(0-inf) was 1340 ± 244 ng·h/mL, the maximum concentration (Cmax) stood at 248 ± 89.5 ng/mL, the MRT was 8.85 ± 1.83 h and the Tmax was found to be 1.25 ± 0.25 h. Also, the half-life in data set [3] (setting [10]) is 7.46 ± 1.75 h. The compound also came in with a final tumor volume in data set [4] of 3534.49±896.16 mm^3. Besides, in data set [5], the “cleaved caspase 3 positive apoptotic cells/field” value is 145.33±28.44 cells/field. In data set [6] (serum, control 572.90±38.51), the “VEGF level in serum” value is 336.40 ± 55.84 pg/mL. Besides, in [6] (tumor lysates, control 355.35± 49.93), the “VEGF level in tumor lysates” value is 175.65±25.76 pg/mg protein. The body weight change entry in [7] is listed as “no change in the body weights”. In addition, in data set [8], the aqueous solubility entry is reported as “less than 1 mg/ml”. This compound displayed a Papp A→B at 120 min, 100 μM in data set [9] of 0.34 ± 0.09 ×10⁻⁶ cm/s.

By AUC(0-inf) is commonly meant the area under the concentration-time curve extrapolated to infinity. Usually Cmax stands for the peak of the concentration-time curve. As a reminder, the MRT is the average time that molecules of a dose stay in the body. Usually Tmax stands for the time at which the peak concentration occurs. As a reminder, the half-life is the time needed for the level to fall by half in the phase considered. As a reminder, the Papp A→B is how fast a substance crosses the layer from the apical side. Lower therefore signals poor permeation.
